From ChEMBL document CHEMBL1799933, “Discovery of a selective allosteric M1 receptor modulator with suitable development properties based on a quinolizidinone carboxylic acid scaffold” (J Med Chem, 2011) come the findings set out here.

The test system of series [1] is Mus musculus. The series is described as follows: Antiamnesic activity against scopolamine-induced dementia in ip dosed B6SJL mouse assessed as increase in freezing behavior at 7.4 uM plasma concentration. It counts as functional, organism-based.
Series [2] addresses T1, Muscarinic acetylcholine receptor M1 (Homo sapiens) (UniProt P11229).
T1 sequence (whole entry): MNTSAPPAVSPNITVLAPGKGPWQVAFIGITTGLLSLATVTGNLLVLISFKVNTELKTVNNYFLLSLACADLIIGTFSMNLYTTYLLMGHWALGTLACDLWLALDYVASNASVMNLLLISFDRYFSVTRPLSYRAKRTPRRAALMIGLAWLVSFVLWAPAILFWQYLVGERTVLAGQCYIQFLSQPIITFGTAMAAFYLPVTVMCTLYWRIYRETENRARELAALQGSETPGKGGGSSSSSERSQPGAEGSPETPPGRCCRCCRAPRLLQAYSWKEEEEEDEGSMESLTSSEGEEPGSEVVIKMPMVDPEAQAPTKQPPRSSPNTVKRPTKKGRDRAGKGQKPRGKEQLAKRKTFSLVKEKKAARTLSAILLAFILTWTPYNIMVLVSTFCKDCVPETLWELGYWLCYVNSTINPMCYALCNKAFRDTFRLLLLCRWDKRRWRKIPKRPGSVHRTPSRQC
The series is described as follows: Agonist activity at human muscarinic M1 receptor expressed in CHONFAT cells assessed as enhancement of acetylcholine-induced calcium mobilization preincubated for 4 mins measured after 1 hr by FLIPR assay. Type of series: functional, cell-based. In short, it runs like this:
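CHO-NFAT cells expressing the named muscarinic receptor (human M1–M4; rhesus, dog or rat M1 in CHO-K1) were plated at 25,000 cells/well and grown overnight at 37 °C, 6% CO2. Cells were loaded with 1 μM Fluo-4AM for 1 h, washed, and preincubated 4 min with serially diluted compound (final DMSO 0.67%). They were then stimulated 4 min with an EC20 of ACh, and Ca2+ flux was read by FLIPR384.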

Series [3] can be described thus: Plasma protein binding in rat serum by equilibrium dialysis method. Type of series: ADME, cell-free. The conditions noted are these: read-out: PPB (converted). In short, it runs like this:
(§1)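 Protein binding measured by equilibrium dialysis against rat or human serum.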
On the technique in general: In equilibrium dialysis free small molecules cross a membrane that holds back macromolecules.

Series [4] is described as follows: Plasma protein binding in human serum by equilibrium dialysis method. Type of series: ADME, cell-free. The conditions noted are these: read-out: PPB (converted). In short, it runs like this:
as §1

The test system of another series is Canis familiaris. The experiment in a line: Metabolic stability in po dosed portal vein cannulated dog assessed as level of presystemic G1 glucuronidation by scintillation counting. Type of series: ADME, organism-based, Canis lupus familiaris. The conditions noted are these: in vivo.
Series [5] concerns Mus musculus. The experiment in a line: Antiamnesic activity against scopolamine-induced dementia in ip dosed B6SJL mouse assessed as increase in freezing behavior at 33 uM plasma concentration. Type of series: functional, organism-based.
Series [6] is described as follows: Clearance in dog at 3 mg/kg, po and 1 mg/kg, iv. Type of series: ADME, organism-based, Canis lupus familiaris. Particulars: in vivo. A digest of the protocol: (§2)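 Dog PK, n = 2 animals. Given orally at 3 mg/kg and intravenously at 1 mg/kg. Interanimal variability under 20% for all values.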
Series [7] can be described thus: Oral bioavailability in dog at 3 mg/kg. The conditions noted are these: in vivo. It counts as ADME, organism-based, Canis lupus familiaris. A digest of the protocol: as §2
The next series deals with Cerebrospinal fluid. The experiment in a line: Drug level in Sprague-Dawley rat cerebrospinal fluid at 10 mg/kg, po. Type of series: ADME, organism-based. Further details: dose 10 mg/kg, route oral. The conditions noted are these: in vivo, read-out: Drug uptake. In short, it runs like this:
(§3)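 Rats dosed orally at 10 mpk. Plasma, brain and CSF sampled at 2 h and concentrations determined by bioanalysis.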

Series [8] in a line: Passive permeability of the compound at 5 uM. Type of series: ADME. Particulars: not told.
Series [9] is described as follows: Ratio of drug level in cerebrospinal fluid to fraction unbound level in plasma of Sprague-Dawley rat at 10 mg/kg, po. Type of series: ADME, organism-based. The arrangement: dose 10 mg/kg, route oral. The conditions noted are these: in vivo.
The nature of series [10]: Ratio of drug level in brain to plasma of Sprague-Dawley rat at 10 mg/kg, po. Type of series: ADME, organism-based. Further details: dose 10 mg/kg, route oral. The conditions noted are these: read-out: BPR. In short, it runs like this: as §3
A short description of series [11]: Half life in dog at 3 mg/kg, po and 1 mg/kg, iv. It counts as ADME, organism-based, Canis lupus familiaris. Particulars: in vivo. A digest of the protocol:
as §2

The nature of series [12]: Half life in rat at 3 mg/kg, po and 1 mg/kg, iv. Type of series: ADME, organism-based. Particulars: in vivo. In short, it runs like this:
(§4)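 Rats (n = 2) dosed orally at 3 mg/kg and IV at 1 mg/kg. Interanimal variability under 20% for all values.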

Series [13] can be described thus: Oral bioavailability in rat at 3 mg/kg. Type of series: ADME, organism-based. Particulars: in vivo. A digest of the protocol:
as §4

Another series concerns Plasma. The series is described as follows: Drug level in Sprague-Dawley rat plasma at 10 mg/kg, po. Particulars: in vivo. The arrangement: dose 10 mg/kg, route oral. It counts as ADME, organism-based. In short, it runs like this: as §3
A further series deals with Brain. The experiment in a line: Drug level Sprague-Dawley rat brain at 10 mg/kg, po. It counts as ADME, organism-based. The arrangement: dose 10 mg/kg, route oral. The conditions noted are these: in vivo, read-out: Drug uptake. In short, it runs like this: as §3
Series [14] is described as follows: Clearance in rat at 3 mg/kg, po and 1 mg/kg, iv. The conditions noted are these: in vivo. It counts as ADME, organism-based. In short, it runs like this: as §4
Series [15] in a line: Fraction unbound in human plasma. It counts as ADME, cell-free.
Series [16] in a line: Fraction unbound in rat plasma. Type of series: ADME, cell-free.
A short description of series [17]: Lipophilicity, log P of the compound. Particulars: octanol/water. Type of series: physicochemical.

A word on the bioavailability: it is dose-corrected exposure relative to a reference, in per cent. What is called Papp is the rate of passage across a membrane or cell layer, normalised by area and donor concentration. The half-life is the time needed for the level to fall by half in the phase considered. A high value points to slow loss. A word on the logP: it is a log measure of how a compound divides between an organic and an aqueous phase. The low end stands for a more hydrophilic compound, the high end for a more lipophilic compound.

Active and inactive are the calls of the source.

Consider `N#Cc1ccc(N2CCN(Cc3cc(C(=O)O)c(=O)n4ccccc34)CC2)cc1`, for which, in the series on Mus musculus [1], the outcome was Active.
As to `N#CC1(c2cc(F)ccn2)CCN(Cc2cc(C(=O)O)c(=O)n3ccccc23)CC1`, the IP in [2] came to 244 nM.
As for `Cc1cccc(C2(C#N)CCN(Cc3cc(C(=O)O)c(=O)n4ccccc34)CC2)n1`, in series [2], the IP is 148 nM. In addition, the fraction unbound is 0.249 in [3] and 0.158 in [4].
The corresponding values for `COc1ccnc(C2(C#N)CCN(Cc3cc(C(=O)O)c(=O)n4ccccc34)CC2)c1` are 224 nM, 0.485 and 0.217.
Take `N#CC1(c2cc(-c3ccccc3)ccn2)CCN(Cc2cc(C(=O)O)c(=O)n3ccccc23)CC1`: in [2], the IP was 659 nM.
For `N#CC1(c2ccc(F)cc2)CCN(Cc2cc(C(=O)O)c(=O)n3ccccc23)CC1`, the IP in series [2] is 194 nM.
`[3H]OC(=O)c1cc(CN2CCC(C#N)(c3ccccn3)CC2)c2ccccn2c1=O`: the Stability in the series on Canis familiaris came out at 50%.
Take `COc1ccc(Cn2cc(C(=O)O)c(=O)c3ccccc32)cc1`: the result in the series with Mus musculus [5] was Active.
On to `N#CC1(c2cccc(F)c2)CCN(Cc2cc(C(=O)O)c(=O)n3ccccc23)CC1`, for which the IP in [2] is 562 nM.
`Cc1ccnc(C2(C#N)CCN(Cc3cc(C(=O)O)c(=O)n4ccccc34)CC2)c1`: the clearance in series [6] stood at 10.1 mL/min/kg; in [14], 17.7 mL/min/kg. Further, the bioavailability in series [7] was determined as 47%; in series [13], 24%. The concentration amounted to 180 nM in the series on Cerebrospinal fluid, 3070 nM in the series with Plasma and 233 nM with Brain. Besides, in series [8], the Papp at 5 µM amounted to 27 ×10⁻⁶ cm/s. Besides, the Ratio in [9] was determined as 0.25. In series [10], the Kp stood at 0.07. Besides, the half-life was 3.9 h in series [11] and 1.9 h in [12]. Also, the IP in series [2] was found to be 44 nM. Moreover, the fraction unbound in series [3] is 0.467; in series [4], 0.235.
On to `N#CC1(c2cccc(Cl)n2)CCN(Cc2cc(C(=O)O)c(=O)n3ccccc23)CC1`, for which the IP in [2] was determined as 133 nM. For the same compound, the fraction unbound was 0.218 in series [3] and 0.071 in [4].
As to `N#CC1(c2cc(C(F)(F)F)ccn2)CCN(Cc2cc(C(=O)O)c(=O)n3ccccc23)CC1`, the IP in series [2] is 2720 nM.
Consider `O=C(O)c1cc(CN2CCC(c3ccccc3)CC2)c2ccccn2c1=O`, for which the IP in series [2] worked out at 1340 nM.
In the case of `N#CC1(c2ccccc2F)CCN(Cc2cc(C(=O)O)c(=O)n3ccccc23)CC1`, in [2], the IP was 81 nM. Moreover, the fraction unbound in series [3] is 0.102; in series [4] it was 0.055.
In the case of `Cc1cccc(C2(C#N)CCN(Cc3cc(C(=O)O)c(=O)n4ccccc34)CC2)c1`, the IP in [2] worked out at 88 nM. Moreover, the fraction unbound in [3] was 0.059; in series [4] it was 0.048.
In the case of `N#CC1(c2ccccc2)CCN(Cc2cc(C(=O)O)c(=O)n3ccccc23)CC1`, the concentration in the series with Cerebrospinal fluid was 8 nM; in the series with Plasma, 321 nM; with Brain it was 127 nM. The Papp at 5 µM in series [8] stood at 27 ×10⁻⁶ cm/s. In addition, the Ratio in [9] was found to be 0.25. The Kp in series [10] is 0.39. In addition, the fraction unbound in series [15] is 0.1; in [16] it was 0.1; in [3] it was 0.135; in series [4] it was 0.101. Moreover, the IP in series [2] turned out to be 151 nM.
For the compound `Cc1cccnc1C1(C#N)CCN(Cc2cc(C(=O)O)c(=O)n3ccccc23)CC1`, the IP in [2] was determined as 1940 nM.
As to `COc1ccccc1C1(C#N)CCN(Cc2cc(C(=O)O)c(=O)n3ccccc23)CC1`, the IP in series [2] is 164 nM.
With `N#CC1(c2cccnc2)CCN(Cc2cc(C(=O)O)c(=O)n3ccccc23)CC1`, the values for the concentration with Cerebrospinal fluid and in the series with Plasma were 40 nM and 1720 nM, respectively. In series [8], this compound registered a Papp at 5 µM of 39 ×10⁻⁶ cm/s. Besides, the Ratio in [9] is listed as less than 0.1. Moreover, in series [2], the IP was 363 nM. This compound registered a lipophilicity (logP) in series [17] of -0.4. Besides, the values for the fraction unbound in series [3] and in series [4] were 0.509 and 0.361, respectively.
Consider `N#CC1(c2ccncc2)CCN(Cc2cc(C(=O)O)c(=O)n3ccccc23)CC1`, for which the IP in series [2] amounted to 938 nM.
On to `N#CC1CCN(Cc2cc(C(=O)O)c(=O)n3ccccc23)CC1`, for which the IP in series [2] was 7650 nM.
On to `CSc1cccc(C2(C#N)CCN(Cc3cc(C(=O)O)c(=O)n4ccccc34)CC2)n1`, for which, in series [2], the IP is 100 nM. The fraction unbound in series [3] is 0.057; in series [4], 0.012.
For the compound `CCc1ccnc(C2(C#N)CCN(Cc3cc(C(=O)O)c(=O)n4ccccc34)CC2)c1`, in series [2], the IP came to 84 nM. In addition, the fraction unbound in [3] is 0.272; in series [4] it was 0.134.
In the case of `Cc1ccc(C2(C#N)CCN(Cc3cc(C(=O)O)c(=O)n4ccccc34)CC2)nc1`, in [2], the IP came to 204 nM. The fraction unbound in series [3] was 0.348; in [4], 0.175.
Turning to `Cc1ccccc1C1(C#N)CCN(Cc2cc(C(=O)O)c(=O)n3ccccc23)CC1`, the concentration with Cerebrospinal fluid came to 16 nM; in the series on Plasma, 234 nM; with Brain, 114 nM. The compound further had a Papp at 5 µM in series [8] of 24 ×10⁻⁶ cm/s. In addition, in series [9], the Ratio turned out to be 0.5. Besides, the Kp in series [10] was found to be 0.48. The IP in [2] was found to be 68 nM. Also, the fraction unbound in series [3] is 0.051; in series [4], 0.038.
